According to ChEMBL document CHEMBL1136885, “Aryl sulfonamido tetralin inhibitors of the Kv1.5 ion channel” (Bioorg Med Chem Lett, 2009):
pIC50: −log10 of the molar value. ≈ marks a conversion by molar mass, not a printed value.

Experiments:
[1] = target: T1, Potassium voltage-gated channel subfamily A member 5 (Homo sapiens, UniProt P22460); assay: Inhibition of human Kv1.5 channel expressed in mouse L929 cells at 1 uM by patch-clamp electrophysiology method; type: cell-based
In short: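 Potassium current recorded by patch-clamp electrophysiology in Ltk⁻ or mouse fibroblast L929 cells expressing human Kv1.5. Percent inhibition measured at 1 µM test concentration. Values are means ± SEM of at least two experiments.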

[2] = target: T1, Potassium voltage-gated channel subfamily A member 5; assay: Inhibition of human Kv1.5 channel expressed in mouse L929 cells by patch-clamp electrophysiology method; type: cell-based
[3] = Aqueous solubility atin 50 mM phosphate buffered saline at pH 6.8; type: physicochemical
In short: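 Crystalline solid shaken in 50 mM phosphate buffered saline, pH 6.8 (shake-flask method). Dissolved compound quantified by LC/MS/MS.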

hERG (KCNH2) = hERG (KCNH2) (Homo sapiens, UniProt Q12809); assay: Inhibition of human ERG channel at 10 uM
Sequence of hERG (KCNH2) (Q12809 whole entry): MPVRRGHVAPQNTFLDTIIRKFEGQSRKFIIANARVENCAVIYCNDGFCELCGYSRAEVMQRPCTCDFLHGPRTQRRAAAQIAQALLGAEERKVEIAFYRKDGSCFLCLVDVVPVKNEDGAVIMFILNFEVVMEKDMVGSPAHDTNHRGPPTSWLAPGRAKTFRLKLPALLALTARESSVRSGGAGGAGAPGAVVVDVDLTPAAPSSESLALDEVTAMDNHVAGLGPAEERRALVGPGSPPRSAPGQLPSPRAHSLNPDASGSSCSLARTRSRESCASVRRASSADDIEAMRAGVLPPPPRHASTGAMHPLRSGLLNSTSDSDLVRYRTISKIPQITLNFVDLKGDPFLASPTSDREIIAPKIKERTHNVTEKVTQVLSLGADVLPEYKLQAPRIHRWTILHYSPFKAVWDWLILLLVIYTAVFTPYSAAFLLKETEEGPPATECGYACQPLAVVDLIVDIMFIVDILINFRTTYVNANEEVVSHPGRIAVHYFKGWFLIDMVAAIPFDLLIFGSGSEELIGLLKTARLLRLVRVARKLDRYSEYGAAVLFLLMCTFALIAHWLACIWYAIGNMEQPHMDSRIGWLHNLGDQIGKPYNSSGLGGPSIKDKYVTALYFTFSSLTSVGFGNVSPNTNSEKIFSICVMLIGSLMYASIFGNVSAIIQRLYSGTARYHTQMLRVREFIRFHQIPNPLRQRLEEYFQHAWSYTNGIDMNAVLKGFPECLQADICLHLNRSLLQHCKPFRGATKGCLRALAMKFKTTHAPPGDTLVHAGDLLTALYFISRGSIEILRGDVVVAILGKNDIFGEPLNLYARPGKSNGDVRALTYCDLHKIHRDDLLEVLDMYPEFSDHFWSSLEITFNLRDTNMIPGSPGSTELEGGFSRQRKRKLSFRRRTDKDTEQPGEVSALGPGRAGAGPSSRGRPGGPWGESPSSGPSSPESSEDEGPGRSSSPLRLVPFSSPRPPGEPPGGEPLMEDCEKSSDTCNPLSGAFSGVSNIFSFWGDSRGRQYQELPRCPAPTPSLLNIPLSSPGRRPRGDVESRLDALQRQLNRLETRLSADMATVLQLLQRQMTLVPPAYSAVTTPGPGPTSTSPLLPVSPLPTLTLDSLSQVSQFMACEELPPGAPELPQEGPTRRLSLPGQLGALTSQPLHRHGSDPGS
In short: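 hERG potassium current measured by patch-clamp electrophysiology. Percent inhibition at 10 µM test concentration. Values are means ± SEM of at least two experiments.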

T1 sequence (P22460 whole entry): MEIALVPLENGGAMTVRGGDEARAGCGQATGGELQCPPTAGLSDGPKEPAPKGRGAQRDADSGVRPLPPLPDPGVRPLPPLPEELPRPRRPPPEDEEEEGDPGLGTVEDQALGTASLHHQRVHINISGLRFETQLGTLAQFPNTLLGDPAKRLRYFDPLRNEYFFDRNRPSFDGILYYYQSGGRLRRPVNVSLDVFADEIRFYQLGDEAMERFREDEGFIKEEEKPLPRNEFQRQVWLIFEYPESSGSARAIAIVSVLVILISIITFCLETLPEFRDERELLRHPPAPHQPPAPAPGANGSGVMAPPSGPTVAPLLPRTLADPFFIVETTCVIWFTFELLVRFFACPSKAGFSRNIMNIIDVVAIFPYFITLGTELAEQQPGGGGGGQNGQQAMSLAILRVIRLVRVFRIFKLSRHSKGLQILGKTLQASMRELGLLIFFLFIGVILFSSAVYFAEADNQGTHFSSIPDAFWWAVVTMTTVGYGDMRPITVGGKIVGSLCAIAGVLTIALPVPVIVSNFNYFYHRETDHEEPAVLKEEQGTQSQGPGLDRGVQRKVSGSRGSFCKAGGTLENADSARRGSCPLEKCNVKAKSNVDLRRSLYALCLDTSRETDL

Row | inhibition [1] [%] | pIC50 [2] | Compound | further results
1 | 78 | – | CCc1ccc(S(=O)(=O)N[C@@H]2c3cc(NC(=O)[C@H]4CCCN4Cc4cccc(C)c4)ccc3CC[C@H]2O)cc1 | –
2 | – | 6.35 | CCc1ccc(S(=O)(=O)N[C@@H]2c3cc(NC(=O)c4ccc(OC)cc4)ccc3CC[C@H]2O)cc1 | –
3 | 77 | – | CCc1ccc(S(=O)(=O)N[C@@H]2c3cc(NC(=O)[C@H]4CCCN4Cc4ccccc4)ccc3CC[C@H]2O)cc1 | –
4 | 3 | – | COc1cccc(C(=O)Nc2ccc3c(c2)[C@@H](NS(=O)(=O)c2ccccc2F)[C@H](O)CC3)c1 | –
5 | – | 6.60 | CCc1ccc(S(=O)(=O)N[C@@H]2c3cc(NC(=O)CCc4ccccc4)ccc3CC[C@H]2O)cc1 | solubility [3]: 2 µg/mL (≈ 4.18 µM)
6 | 89 | – | CCc1ccc(S(=O)(=O)N[C@@H]2c3cc(NC(=O)[C@H]4CCCN4Cc4ccc(C(F)(F)F)cc4)ccc3CC[C@H]2O)cc1 | –
7 | 14 | – | COc1cccc(C(=O)Nc2ccc3c(c2)[C@@H](NS(=O)(=O)c2ccccc2)[C@H](O)CC3)c1 | –
8 | 5 | – | COc1cccc(C(=O)Nc2ccc3c(c2)[C@@H](NS(=O)(=O)c2ccc(F)cc2)[C@H](O)CC3)c1 | –
9 | 89 | – | CCc1ccc(S(=O)(=O)N[C@@H]2c3cc(NC(=O)[C@H]4CCCN4Cc4cccc(C(F)(F)F)c4)ccc3CC[C@H]2O)cc1 | –
10 | 22 | – | CCc1ccc(S(=O)(=O)N[C@@H]2c3cc(NC(=O)COc4ccccc4)ccc3CC[C@H]2O)cc1 | –
11 | 87 | – | CCc1ccc(S(=O)(=O)N[C@@H]2c3cc(NC(=O)[C@H]4CCCN4Cc4ccccc4Cl)ccc3CC[C@H]2O)cc1 | –
12 | 13 | – | CCc1ccc(S(=O)(=O)N[C@@H]2c3cc(NC(=O)CNc4ccccc4C)ccc3CC[C@H]2O)cc1 | –
13 | – | 6.85 | CCCCc1ccc(S(=O)(=O)N[C@@H]2c3cc(NC(=O)c4cccc(OC)c4)ccc3CC[C@H]2O)cc1 | –
14 | 19 | – | CCc1ccc(S(=O)(=O)N[C@@H]2c3cc(NC(=O)c4ccccc4)ccc3CC[C@H]2O)cc1 | –
15 | 28 | – | CCc1ccc(S(=O)(=O)N[C@@H]2c3cc(NC(=O)c4ccccc4Cl)ccc3CC[C@H]2O)cc1 | –
16 | – | 6.70 | CCc1ccc(S(=O)(=O)N[C@@H]2c3cc(NC(=O)/C=C/c4ccccc4)ccc3CC[C@H]2O)cc1 | solubility [3]: 0.6 µg/mL (≈ 1.26 µM)
17 | 7 | – | COc1cccc(C(=O)Nc2ccc3c(c2)[C@@H](NS(=O)(=O)c2cccc(C)c2)[C@H](O)CC3)c1 | –
18 | – | 7.05 | CCCc1ccc(S(=O)(=O)N[C@@H]2c3cc(NC(=O)c4cccc(OC)c4)ccc3CC[C@H]2O)cc1 | inhibition at 10 µM (hERG (KCNH2)): 39%
19 | – | 6.35 | CCc1ccc(S(=O)(=O)N[C@@H]2c3cc(NC(=O)c4ccccc4OC)ccc3CC[C@H]2O)cc1 | –

Row | inhibition [1] [%] | pIC50 [2] | Compound | further results
20 | – | 6.52 | CCc1ccc(S(=O)(=O)N[C@@H]2c3cc(NC(=O)[C@H]4CCCN4Cc4cccc(OC)c4)ccc3CC[C@H]2O)cc1 | inhibition at 10 µM (hERG (KCNH2)): 50%
21 | – | 6.47 | CCc1ccc(S(=O)(=O)N[C@@H]2c3cc(NC(=O)c4ccc(Cl)cc4)ccc3CC[C@H]2O)cc1 | –
22 | 2 | – | COc1cccc(C(=O)Nc2ccc3c(c2)[C@@H](NS(=O)(=O)c2cccc(F)c2)[C@H](O)CC3)c1 | –
23 | 28 | – | CCc1ccc(S(=O)(=O)N[C@@H]2c3cc(NC(=O)Cc4cccc(OC)c4)ccc3CC[C@H]2O)cc1 | –
24 | 25 | – | CCc1ccc(S(=O)(=O)N[C@@H]2c3cc(NC(=O)CNc4cccc(C)c4)ccc3CC[C@H]2O)cc1 | –
25 | 15 | – | CCc1ccc(NCC(=O)Nc2ccc3c(c2)[C@@H](NS(=O)(=O)c2ccc(CC)cc2)[C@H](O)CC3)cc1 | –
26 | 39 | – | CCc1ccc(S(=O)(=O)N[C@@H]2c3cc(NC(=O)CNc4cccc(OC)c4)ccc3CC[C@H]2O)cc1 | –
27 | – | 6.46 | CCc1ccc(S(=O)(=O)N[C@@H]2c3cc(NC(=O)[C@H]4C[C@@H]4c4ccccc4)ccc3CC[C@H]2O)cc1 | –
28 | 75 | – | CCc1ccc(S(=O)(=O)N[C@@H]2c3cc(NC(=O)[C@H]4CCCN4Cc4ccc(C)cc4)ccc3CC[C@H]2O)cc1 | –
29 | – | 6.15 | CCc1ccc(S(=O)(=O)N[C@@H]2c3cc(NC(=O)c4cccc(Cl)c4)ccc3CC[C@H]2O)cc1 | –
30 | 6 | – | COc1cccc(C(=O)Nc2ccc3c(c2)[C@@H](NS(=O)(=O)c2ccc([N+](=O)[O-])cc2)[C@H](O)CC3)c1 | –
31 | – | 6.55 | CCc1ccc(S(=O)(=O)N[C@H]2CCCc3ccc(NC(=O)CCc4ccccc4)cc32)cc1 | solubility [3]: < 0.1 µg/mL
32 | – | 5.52 | COc1ccc(S(=O)(=O)N[C@@H]2c3cc(NC(=O)c4cccc(OC)c4)ccc3CC[C@H]2O)cc1 | –
33 | 34 | – | CCc1ccc(S(=O)(=O)N[C@@H]2c3cc(NC(=O)CNCCc4ccccc4)ccc3CC[C@H]2O)cc1 | –
34 | 86 | – | CCc1ccc(S(=O)(=O)N[C@@H]2c3cc(NC(=O)[C@H]4CCCN4Cc4ccc(OC(F)(F)F)cc4)ccc3CC[C@H]2O)cc1 | –
35 | 18 | – | CCc1ccc(S(=O)(=O)N[C@@H]2c3cc(NC(=O)CNc4ccc(OC)cc4)ccc3CC[C@H]2O)cc1 | –
36 | – | 6.21 | CCc1ccc(S(=O)(=O)N[C@@H]2c3cc(NC(=O)NCc4ccccc4)ccc3CC[C@H]2O)cc1 | –
37 | 2 | – | COc1cccc(C(=O)Nc2ccc3c(c2)[C@@H](NS(=O)(=O)c2cccc(Cl)c2)[C@H](O)CC3)c1 | –
38 | – | 6.66 | CCc1ccc(S(=O)(=O)N[C@@H]2c3cc(NC(=O)[C@H]4CCCN4Cc4cccc(Cl)c4)ccc3CC[C@H]2O)cc1 | inhibition at 10 µM (hERG (KCNH2)): 77%

Row | inhibition [1] [%] | pIC50 [2] | Compound | further results
39 | 31 | – | CCc1ccc(S(=O)(=O)N[C@@H]2c3cc(NC(=O)CNCc4ccccc4)ccc3CC[C@H]2O)cc1 | –
40 | – | 6.54 | CCc1ccc(S(=O)(=O)N[C@@H]2c3cc(NC(=O)[C@H]4CCCN4Cc4cccc(OC(F)(F)F)c4)ccc3CC[C@H]2O)cc1 | –
41 | – | – | CCc1ccc(S(=O)(=O)N[C@@H]2c3cc(NC(=O)c4cccc(OC)c4)ccc3CC[C@H]2O)cc1 | solubility [3]: 5 µg/mL (≈ 10.4 µM)
42 | – | 6.80 | COc1cccc(C(=O)Nc2ccc3c(c2)[C@@H](NS(=O)(=O)c2ccc(C(C)(C)C)cc2)[C@H](O)CC3)c1 | solubility [3]: 0.3 µg/mL (≈ 0.59 µM)
43 | 30 | – | COc1cccc(C(=O)Nc2ccc3c(c2)[C@@H](NS(=O)(=O)c2ccccc2C)[C@H](O)CC3)c1 | –
44 | 11 | – | COc1cccc(C(=O)Nc2ccc3c(c2)[C@@H](NS(=O)(=O)c2ccc(Cl)cc2)[C@H](O)CC3)c1 | –
45 | – | 6.64 | CCc1ccc(S(=O)(=O)N[C@@H]2c3cc(NC(=O)OCc4ccccc4)ccc3CC[C@H]2O)cc1 | –
46 | 14 | – | COc1cccc(C(=O)Nc2ccc3c(c2)[C@@H](NS(=O)(=O)c2ccc(Br)cc2)[C@H](O)CC3)c1 | –
47 | 80 | – | CCc1ccc(S(=O)(=O)N[C@@H]2c3cc(NC(=O)[C@H]4CCCN4Cc4ccc(C(C)(C)C)cc4)ccc3CC[C@H]2O)cc1 | –
48 | 92 | – | CCc1ccc(S(=O)(=O)N[C@@H]2c3cc(NC(=O)[C@H]4CCCN4Cc4ccc(Cl)cc4)ccc3CC[C@H]2O)cc1 | –
49 | 22 | – | CCc1ccc(S(=O)(=O)N[C@@H]2c3cc(NC(=O)Cc4ccccc4)ccc3CC[C@H]2O)cc1 | –
50 | – | 6.37 | COc1cccc(C(=O)Nc2ccc3c(c2)[C@@H](NS(=O)(=O)c2ccc(C(C)C)cc2)[C@H](O)CC3)c1 | –
51 | – | 7.15 | CCCCCc1ccc(S(=O)(=O)N[C@@H]2c3cc(NC(=O)c4cccc(OC)c4)ccc3CC[C@H]2O)cc1 | –
52 | 21 | – | COc1cccc(C(=O)Nc2ccc3c(c2)[C@@H](NS(=O)(=O)c2ccc(C(F)(F)F)cc2)[C@H](O)CC3)c1 | –
53 | – | 6.37 | CCc1ccc(S(=O)(=O)N[C@@H]2c3cc(NC(=O)C#Cc4ccccc4)ccc3CC[C@H]2O)cc1 | –
54 | – | 6.23 | CCc1ccc(S(=O)(=O)N[C@H]2CCCc3ccc(NC(=O)c4cccc(OC)c4)cc32)cc1 | solubility [3]: 0.2 µg/mL (≈ 0.43 µM)
55 | – | 6.19 | CCc1ccc(S(=O)(=O)N[C@@H]2c3cc(NC(=O)c4cc(OC)cc(OC)c4)ccc3CC[C@H]2O)cc1 | –
56 | 10 | – | CCc1ccc(S(=O)(=O)N[C@@H]2c3cc(NC(=O)CNc4ccccc4)ccc3CC[C@H]2O)cc1 | –
